Measured values pooled from the literature.
Lines come from different studies, so protocols differ.
Organism: Staphylococcus aureus
Read-out: microbial growth

SMILES | test | system | conditions | MIC
O=C(N[C@H](CO)[C@H](O)c1ccc([N+](=O)[O-])cc1)C(Cl)Cl | broth dilution | ATCC25923 | – | 6.25 µg/mL
Cc1ccc2[nH]nc(-c3nnc(Nc4ccc(C(F)(F)F)cc4)s3)c2c1 | – | ATCC29213 | – | 14.4 µg/mL
COc1ccc(N2N=C(C(C)=O)SC2=C(C#N)C(=O)c2ccc(Nc3cnccn3)cc2)cc1 | broth dilution | ATCC25923 | – | 6.25 µg/mL
COc1cccc(OC)c1C(=O)N[C@@H]1C(=O)N2[C@@H]1SC(C)(C)[C@@H]2C(=O)O | broth dilution | USA300 | – | > 64 µg/mL
CCN1CCC(CCNCc2cc3cc(-c4ccccc4)ccc3nc2SCc2ccccc2)CC1 | broth dilution | – | – | 4 µg/mL
C=C[C@]1(C)C[C@@H](OC(=O)CS[C@@H]2C[C@H]3CC[C@@H](C2)N3C)[C@]2(C)[C@H](C)CC[C@]3(CCC(=O)[C@H]32)[C@@H](C)[C@@H]1O | agar dilution | ATCC29213 | – | 0.0625 µg/mL
COc1c(N2C[C@@H]3CCCN[C@@H]3C2)c(F)cc2c(=O)c(C(=O)O)cn(C3CC3)c12 | broth dilution | ATCC33591 MRSA | – | 0.125 µg/mL
Cc1ccc2[nH]nc(-c3nnc(Nc4cc(Cl)cc(Br)c4)s3)c2c1 | – | ATCC29213 | – | 204 µg/mL
CC1(C)S[C@@H]2[C@H](NC(=O)[C@H](N)c3ccccc3)C(=O)N2[C@H]1C(=O)O | broth dilution | MRSA | – | 345 µM
CC[C@H]1OC(=O)[C@H](C)[C@@H](O[C@H]2C[C@@](C)(OC)[C@@H](O)[C@H](C)O2)[C@H](C)[C@@H](O[C@@H]2O[C@H](C)C[C@H](N(C)C)[C@H]2O)[C@](C)(O)C[C@@H](C)/C(=N\OCOCCOC)[C@H](C)[C@@H](O)[C@]1(C)O | agar dilution | ATCC29213 | – | 4 µg/mL
CN1CCN(CCNCc2cc3cc(-c4ccccc4)ccc3nc2SCc2ccccc2)CC1 | broth dilution | – | – | 8 µg/mL
CC(=O)NC[C@H]1CN(c2ccc(N3CCOCC3)c(F)c2)C(=O)O1 | – | MRSA | – | 1 µg/mL
CCCCCCC#Cc1cncc(-c2nnc(SCc3cc([N+](=O)[O-])cc([N+](=O)[O-])c3)n2C2CCNCC2)c1 | broth dilution | MRSA | – | 8 µg/mL
CN[C@H](CC(C)C)C(=O)N[C@H]1C(=O)N[C@@H](CC(N)=O)C(=O)N[C@H]2C(=O)N[C@H]3C(=O)N[C@H](C(=O)N[C@H](C(=O)O)c4cc(O)cc(O)c4-c4cc3ccc4O)[C@H](O)c3ccc(c(Cl)c3)Oc3cc2cc(c3O[C@@H]2O[C@H](CO)[C@@H](O)[C@H](O)[C@H]2O[C@H]2C[C@](C)(N)[C@H](O)[C@H](C)O2)Oc2ccc(cc2Cl)[C@H]1O | agar dilution | ATCC25923 | – | 0.5 µg/mL
O=C1/C(=C/c2ccc3ccccc3c2O)NC(=S)N1c1ccccc1 | broth dilution | ATCC6538 | – | 22 µg/mL
CC(=O)NC[C@H]1CN(c2ccc(N3CCOCC3)c(F)c2)C(=O)O1 | broth dilution | USA300 | – | 1 µg/mL
CC[C@H]1OC(=O)[C@H](C)[C@@H](O[C@H]2C[C@@](C)(OC)[C@@H](O)[C@H](C)O2)[C@H](C)[C@@H](O[C@@H]2O[C@H](C)C[C@H](N(C)C)[C@H]2O)[C@](C)(O)C[C@@H](C)CN(C)[C@H](C)[C@@H](O)[C@]1(C)O | – | ATCC29213 | – | < 98 µg/mL
CN[C@H](CC(C)C)C(=O)N[C@H]1C(=O)N[C@@H](CC(N)=O)C(=O)N[C@H]2C(=O)N[C@H]3C(=O)N[C@H](C(=O)N[C@H](C(=O)O)c4cc(O)cc(O)c4-c4cc3ccc4O)[C@H](O)c3ccc(c(Cl)c3)Oc3cc2cc(c3O[C@@H]2O[C@H](CO)[C@@H](O)[C@H](O)[C@H]2O[C@H]2C[C@](C)(N)[C@H](O)[C@H](C)O2)Oc2ccc(cc2Cl)[C@H]1O | broth dilution | USA300 | – | 1 µg/mL
[H]/N=C(\N/C(=N/[H])NCCCCCCNC(=N)NC(=N)Nc1ccc(Cl)cc1)Nc1ccc(Cl)cc1 | – | MRSA USA300 | drug-resistant strain | 1 µM
c1ccc(CSc2nc3ccc(-c4ccccc4)cc3cc2CNCCC2CCN(C3CCCC3)CC2)cc1 | broth dilution | – | – | 8 µg/mL

SMILES | test | system | conditions | MIC
CC[C@H]1OC(=O)[C@H](C)[C@@H](O[C@H]2C[C@@](C)(OC)[C@@H](O)[C@H](C)O2)[C@H](C)[C@@H](O[C@@H]2O[C@H](C)C[C@H](N(C)C)[C@H]2O)[C@](C)(O)C[C@@H](C)CN(C)[C@H](C)[C@@H](O)[C@]1(C)O | broth dilution | ATCCBAA44 BAA44 | – | > 64 µg/mL
C[C@H]1COc2c(N3CCN(C)CC3)c(F)cc3c(=O)c(C(=O)O)cn1c23 | – | ATCC29213 MSSA | drug-resistant strain | 0.12 µg/mL
CN1CCN(CCNCc2cc3cc(Br)ccc3nc2SCc2ccccc2)CC1 | broth dilution | – | – | 16 µg/mL
CCCCCCC#Cc1cncc(-c2nnc(SCc3cc([N+](=O)[O-])cc([N+](=O)[O-])c3)n2CCOC2OC(CN)C(O)C2O)c1 (stereo not drawn) | broth dilution | MRSA | – | > 64 µg/mL
CC1(C)S[C@@H]2[C@H](NC(=O)[C@H](N)c3ccccc3)C(=O)N2[C@H]1C(=O)O | agar dilution | ATCC25923 | – | 0.5 µg/mL
CCCCCCCCCCCC[N+](C)(C)Cc1ccccc1 | – | MSSA | – | 4 µM
COc1c(N2C[C@@H]3CCCN[C@@H]3C2)c(F)cc2c(=O)c(C(=O)O)cn(C3CC3)c12 | agar dilution | ATCC29213 | – | 0.5 µg/mL
CCCCCCC#Cc1cncc(-c2nnc(SCc3ccc(Cl)cc3)n2CCCN)c1 | broth dilution | ATCC29213 | – | 8 µg/mL
CC1(C)S[C@@H]2[C@H](NC(=O)[C@H](N)c3ccc(O)cc3)C(=O)N2[C@H]1C(=O)O | broth dilution | USA300 | – | 64 µg/mL
CCCCCCCCN=c1ccn(CCCCCCCCCCn2ccc(=NCCCCCCCC)cc2)cc1 | – | MSSA | – | 0.5 µM
N=c1sc(C(=O)c2ccc(Nc3cnccn3)cc2)nn1-c1ccccc1 | broth dilution | ATCC25923 | – | 50 µg/mL
CC1(C)S[C@@H]2[C@H](NC(=O)[C@H](N)c3ccccc3)C(=O)N2[C@H]1C(=O)O | broth dilution | ATCC25923 | 12 h | 0.13 µg/mL
C[C@H]1COc2c(N3CCN(C)CC3)c(F)cc3c(=O)c(C(=O)O)cn1c23 | broth dilution | ATCCBAA44 | 18 h | 50 µM
CCCCCCC#Cc1cncc(-c2nnc(SCc3cc(C(F)(F)F)cc(C(F)(F)F)c3)n2CCCN)c1 | broth dilution | ATCC29213 | – | 4 µg/mL
c1ccc(CSc2nc3ccc(-c4ccccc4)cc3cc2CNCc2ccc(CN3CCCC3)cc2)cc1 | broth dilution | – | – | > 128 µg/mL
COc1ccc(C=NNC(=O)CSc2nc3c(C)cccc3c(=O)n2-c2ccccc2)cc1OS(C)(=O)=O | broth dilution | – | – | 12.5 µg/mL
CNC(C)C1CCC(N)C(OC2C(N)CC(N)C(OC3OCC(C)(O)C(NC)C3O)C2O)O1 (stereo not drawn) | broth dilution | – | – | 2 µg/mL
Cc1ccc2[nH]nc(-c3nnc(Nc4ccc(C)c(C)c4)s3)c2c1 | – | ATCC29213 | – | 94.2 µg/mL
CCCCCCC#Cc1cncc(-c2nnc(SCc3ccc([N+](=O)[O-])cc3)n2CCCN)c1 | broth dilution | ATCC29213 | – | 8 µg/mL
